This is a sample that favours compounds with a hit; in the whole collection about 3.1% have one here.
KCNQ1 act = potentiators or activators of KCNQ1 channel, primary screen, cell-based, thallium flux, high-throughput; 310,000 tested, 0.35% active; CHO-K1 KCNQ1, thallium flux FluxOR fluorescence; stronger effect = higher value; Potassium voltage-gated channel subfamily KQT member 1 (Homo sapiens), P51787; B-score at 10 µM; AID 2648, 2010;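 active means fluorescence ratio B-score, a plate-corrected score, at least three library SD, with initial intensity B-score within 5 SD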
Target sequence (P51787 whole entry, looked up): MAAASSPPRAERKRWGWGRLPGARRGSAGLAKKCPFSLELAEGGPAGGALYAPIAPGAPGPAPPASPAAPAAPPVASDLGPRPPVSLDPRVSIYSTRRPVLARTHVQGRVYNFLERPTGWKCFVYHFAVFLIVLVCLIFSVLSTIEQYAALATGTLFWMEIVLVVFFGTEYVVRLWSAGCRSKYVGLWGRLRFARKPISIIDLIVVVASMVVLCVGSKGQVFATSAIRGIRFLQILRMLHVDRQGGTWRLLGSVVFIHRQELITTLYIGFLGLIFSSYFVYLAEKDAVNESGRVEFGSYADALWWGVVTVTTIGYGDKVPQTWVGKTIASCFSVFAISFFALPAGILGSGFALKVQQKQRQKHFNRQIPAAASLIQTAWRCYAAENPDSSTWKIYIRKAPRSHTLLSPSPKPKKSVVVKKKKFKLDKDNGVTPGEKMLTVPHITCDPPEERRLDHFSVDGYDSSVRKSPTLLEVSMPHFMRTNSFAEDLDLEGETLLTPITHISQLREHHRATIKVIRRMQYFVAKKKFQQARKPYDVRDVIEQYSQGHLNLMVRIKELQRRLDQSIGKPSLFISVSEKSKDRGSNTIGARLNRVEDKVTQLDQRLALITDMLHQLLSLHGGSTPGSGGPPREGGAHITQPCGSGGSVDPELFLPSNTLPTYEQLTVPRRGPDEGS
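System: Stable KCNQ1 CHO-K1 line | Incubation: 90 min dye loading and 20 min compound exposure, both at room temperature | Measure: Ratio B score | Medium: Assay buffer for compound exposure, DMSO matched across wells | Compound dosing: Single-concentration screen | Probe or stimulus: K+/Tl+ depolarizing stimulus | Measured by: Kinetic FluxOR fluorescence, 10 s baseline plus 110 s post-stimulus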
KCNK9 inh = KCNK9 potassium channel inhibitors, primary screen, HEK293 cells, thallium flux; Potassium channel subfamily K member 9 (Homo sapiens), Q9NPC2; FluxOR thallium flux fluorescence; stronger effect = lower value; B-score at 10 µM; 310,000 tested, 1.2% active;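 active means ratio B-score over 3 SD below the library mean, with starting fluorescence within 5 SD of its mean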;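 further: negative B-score means less thallium flux so channel inhibition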
KCNQ1 inh = inhibitors of human KCNQ1 channel, primary screen, cell-based, thallium flux, high-throughput. 310,000 tested, 1.3% active. CHO-K1 KCNQ1, FluxOR thallium flux fluorescence; stronger effect = higher value. AID 2642, 2010. B-score at 10 µM;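 active means compounds whose thallium flux B-score, printed positive for inhibition, exceeds three library SD while starting fluorescence stays within three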;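 further: channel opened by potassium depolarization with thallium stimulus after 20 min compound exposure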
KCNK3 inh = human KCNK3 channel inhibitors, primary screen, CHO cells, FluxOR thallium flux, B-score | Potassium channel subfamily K member 3 (Homo sapiens), O14649 | FluxOR fluorescence; stronger effect = lower value | B-score at 10 µM | 340,000 tested, 0.84% active | AID 602410, 2012;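 active means B-score under library mean minus 4 SD, starting fluorescence ratio at most library mean plus 5 SD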;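 further: more negative B-score means stronger inhibition of thallium flux through KCNK3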
hERG rescue = hERG rescue from dofetilide block, primary screen, cell-based, CHO-hERG, FluxOR thallium flux, dofetilide IC70; dofetilide IC70 present; 310,000 tested, 0.51% active; Voltage-gated inwardly rectifying potassium channel KCNH2 (Homo sapiens), Q12809; activation (rescue from dofetilide block), less the hit threshold, % at 10 µM;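 active means activation above the mean of controls blocked by dofetilide plus 5 SD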;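 further: thallium influx through hERG after potassium depolarization seen as dye fluorescence rise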
KCNK9 inh conf = KCNK9 potassium channel inhibitors, confirmation, HEK293 cells, thallium flux, duplicate; shares compounds with KCNK9 inh; FluxOR thallium flux fluorescence; inhibition, % at 10 µM; 4,900 tested, 43% active;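 active means thallium signal inhibited by more than 5 SD of the compound-free buffer control wells, on both duplicate plates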;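 further: 0% = assay buffer control wells without compound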
Kir21 sel = mouse Kir2.1 channel inhibition, confirmation, selectivity assay for KCNK9 modulator project, cell-based, HEK293, thallium flux | shares compounds with KCNK9 inh | Kir2.1 cells, FluxOR thallium flux fluorescence | 4,900 tested, 4% active | AID 492993, 2010 | inhibition, % at 10 µM;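 active means thallium signal drop more than 5 SD beyond the mean of the no-compound control wells, seen in both duplicate plates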;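 further: signal is fluorescence rise after thallium addition divided by baseline fluorescence; plate controls were assay buffer only for no effect and full block by chlorpromazine control for full effect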
KCNK9 uninduced = thallium flux in non-induced HEK293 cells, confirmation, counter-screen for KCNK9 inhibitor project, cell-based, second counter screen, non-induced KCNK9-HEK293; FluxOR thallium flux; inhibition, % at 10 µM; shares compounds with KCNK9 inh; 4,900 tested, 40% active;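 active means thallium signal drop beyond 5 SD of the untreated control mean, on both duplicate plates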;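 further: plate controls were buffer only IC0 wells for no effect and SID17386958 at its maximal inhibitory level for full effect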
KCNK3 inh conf = retest of human KCNK3 channel inhibitors, confirmation, CHO cells, FluxOR thallium flux, triplicate; shares compounds with KCNK3 inh; ratio percent of control, % at 10 µM; AID 651638, 2012; 2,400 tested, 99% active; FluxOR fluorescence; 0% buffer, 100% carvedilol maximal block;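 active means ratio percent of control, averaged over triplicates, above buffer control mean plus 5 SD, cut at about 64% in these data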;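 further: ratio is the fluorescence rise from min to max over baseline after thallium stimulus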
KCNK3 noninduced = thallium flux inhibition in non-induced cells, primary screen, counter-screen for KCNK3 inhibitor project, cell-based, non-induced KCNK3 line, FluxOR thallium, triplicate. 2,400 tested, 40% active. shares compounds with KCNK3 inh. thallium flux ratio (lower = more inhibition) at 10 µM. AID 651747, 2012. non-induced KCNK3 parental cells; stronger effect = lower value;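 active means thallium flux ratio, averaged over three wells, more than 5 SD below the buffer control mean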;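 further: host cells are CHO cells without KCNK3 induction; ratio is peak minus trough fluorescence over baseline then normalized to buffer controls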
* hit, by the source's call; i = inactive; x = not tested or not shown.

SMILES	KCNQ1 act	KCNK9 inh	KCNQ1 inh	KCNK3 inh	hERG rescue	KCNK9 inh conf	Kir21 sel	KCNK9 uninduced	KCNK3 inh conf	KCNK3 noninduced
Cc1cc(N/N=C/c2ccc(O)cc2O)nc(-n2nc(C)cc2C)n1	i	i	i	i	-3	x	x	x	x	x
CSC(=NC#N)N1CCN(C(c2ccccc2)c2ccccc2)CC1	i	-9.8*	i	i	-14	39%*	i	35%*	123*	i
Cc1cc(NC(=O)CSc2cc(Cl)ccc2Cl)n(-c2ccccc2)n1	i	-10*	i	-9.6*	-22	48%*	i	i	127*	0.14*
CC(Oc1ccc(-c2ccccc2)c(F)c1)c1ccn(S(=O)(=O)c2ccc(F)cc2)n1 (stereo unspecified)	i	-10*	i	-12*	-14	57%*	i	42%*	106*	i
CCC1CN(S(=O)(=O)c2cc(-c3cc(C)no3)ccc2OC)c2cc(C)ccc2O1 (stereo unspecified)	i	-11*	i	-11*	-17	36%*	i	32%*	121*	0.15*
Cc1c(Cl)cccc1-n1nnnc1-c1cccs1	i	-9.3*	i	-11*	-10	44%*	i	32%*	108*	i
CSCc1cc(N(C)C)nc(SCc2ccc(Cl)c(Cl)c2)n1	i	-10*	i	i	0	72%*	i	58%*	104*	0.15*
CCCCOC1(c2ccccc2)OC(=O)c2ccccc21 (stereo unspecified)	i	-16*	i	i	-9	54%*	i	52%*	101*	i
Cc1ccc(C(=O)Nc2ccccc2N2CCCCC2)o1	i	i	i	i	-11	x	x	x	x	x
Cc1ccc(C)c(CN2CCCN(Cc3cc(C)ccc3C)S2(=O)=O)c1	i	-19*	i	-11*	-7	76%*	i	41%*	87*	i
CC(C)CCn1c(=O)c2ccccc2n2c(CN(C)Cc3ccccc3)nnc12	i	i	i	i	-11	i	i	i	x	x
CN1\C(=C/C=C/C=C/C=[N+](C)C)C(C)(C)c2ccccc21	i	-8.3*	16*	-13*	-53	58%*	76%*	58%*	155*	0.085*
COCC(C)n1c(SCc2ccc(OC)c(F)c2)nc2ccccc2c1=O (stereo unspecified)	i	-18*	i	-11*	-13	76%*	i	50%*	116*	i
CCn1cc(Br)c(C(=O)Nc2ccc(F)c(Cl)c2)n1	i	-12*	i	-11*	-16	46%*	i	30%*	104*	i
NC1=NC(=O)C(c2ccccc2)(c2ccccc2)S1	x	x	x	i	x	x	x	x	x	x
C=CCOc1ccc(CN(C)CC(=O)Nc2ccccc2[N+](=O)[O-])cc1	i	i	i	-9.5*	-16	i	i	i	99*	0.16*
O=C(CSc1ncnc2sc3c(c12)CCCC3)N1CCC(c2noc3ccc(F)cc23)CC1	i	i	i	i	-22	i	i	i	x	x
CCSC(=O)N=Nc1ccc(O)cc1	x	x	x	i	x	x	x	x	x	x
O=C(COc1ccc(F)c(Cl)c1)N1CCCCCCC1	i	i	i	i	-1	x	x	x	x	x
CCN1c2ccccc2-c2nc3ccccc3n2C1c1ccco1 (stereo unspecified)	i	-9.1*	i	-9.2*	-17	40%*	28%*	44%*	128*	0.14*
COc1cccc(C(=O)NNC(=O)c2ccccc2)c1	i	i	i	i	-6	x	x	x	x	x
COc1ccccc1OCCCN1C(=O)C(=O)c2cccc(C)c21	i	-12*	i	-10*	-15	49%*	i	i	112*	i
NC(=O)CC(NC(=O)c1ccccc1)c1ccc(N2CCC(N3CCCC3)CC2)c([N+](=O)[O-])c1 (stereo unspecified)	i	i	i	i	-8	x	x	x	x	x
Cc1cc(C(=O)Nc2ccc(Nc3ccccc3)cc2)ccc1[N+](=O)[O-]	i	i	i	i	-10	x	x	x	x	x
CCOc1ccc(-n2c(=O)c3sccc3n(Cc3ccc(C)cc3)c2=O)cc1	i	i	i	i	-16	x	x	x	x	x
SMILES	KCNQ1 act	KCNK9 inh	KCNQ1 inh	KCNK3 inh	hERG rescue	KCNK9 inh conf	Kir21 sel	KCNK9 uninduced	KCNK3 inh conf	KCNK3 noninduced
Cc1cccc(N/C=C/C(=O)c2ccc(Cl)cc2)c1	i	i	i	i	0	x	x	x	x	x
Cc1ccccc1C(=O)Oc1ccc(Cl)cc1C(=S)N1CCOCC1	i	-12*	i	-9.3*	-12	56%*	i	32%*	114*	0.16*
Cc1cccc(C(C)C)c1-n1nnnc1-c1ccccc1	i	-12*	i	-10*	-12	53%*	i	40%*	117*	i
CCN(CC)c1ccc(/C=N/N2CCN(Cc3ccccc3Cl)CC2)c(O)c1	i	i	i	i	-7	x	x	x	x	x
O=C(Nc1cccc(NC(=O)c2cccs2)c1)c1ccc(Br)o1	i	-16*	i	-10*	-12	62%*	i	i	99*	i
Fc1ccccc1OCC1CCCN(Cc2nc(CC3CC3)no2)C1 (stereo unspecified)	i	i	i	i	-9	i	i	i	x	x

High-throughput results (PubChem)
